Results as given in ChEMBL document CHEMBL1649281, “Detection of the novel extended-spectrum beta-lactamase OXA-161 from a plasmid-located integron in Pseudomonas aeruginosa clinical isolates from Spain” (2009).
≈ marks a conversion by molar mass, not a printed value.

What was measured:
Assay type in all cases: functional
[1] = tested on: Pseudomonas aeruginosa; assay: Antibacterial activity against Pseudomonas aeruginosa PAO1 harboring cloned pUCPOXA-161 by Etest
[2] = tested on: Pseudomonas aeruginosa; assay: Antibacterial activity against Pseudomonas aeruginosa PAO1 harboring Pseudomonas aeruginosa plasmid DNA isolated from wound infection of patient by Etest
[3] = tested on: Pseudomonas aeruginosa; assay: Antibacterial activity against Pseudomonas aeruginosa isolated from wound infection of patient by Etest
[4] = tested on: Pseudomonas aeruginosa; assay: Antibacterial activity against Pseudomonas aeruginosa PAO1 by Etest
[5] = tested on: Pseudomonas aeruginosa; assay: Antibacterial activity against Pseudomonas aeruginosa isolated from lung biopsy specimen of patient by Etest
[6] = tested on: Pseudomonas aeruginosa; assay: Antibacterial activity against Pseudomonas aeruginosa PAO1 harboring Pseudomonas aeruginosa plasmid DNA lung biopsy specimen of patient by Etest
[7] = tested on: Pseudomonas aeruginosa; assay: Antibacterial activity against Pseudomonas aeruginosa PAO1 harboring cloned pUCPOXA-2 by Etest
[8] = tested on: Pseudomonas aeruginosa; assay: Antibacterial activity against Pseudomonas aeruginosa isolated from wound infection of patient by CLSI broth microdilution method
How it was run: (§1)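 CLSI standard broth microdilution MICs were determined for carbenicillin, ceftazidime, and ceftazidime plus clavulanate held at a fixed 4 μg/ml.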

[9] = tested on: Pseudomonas aeruginosa; assay: Antibacterial activity against Pseudomonas aeruginosa PAO1 harboring cloned pUCPOXA-2 by CLSI broth microdilution method; how it was run: as §1
[10] = tested on: Pseudomonas aeruginosa; assay: Antibacterial activity against Pseudomonas aeruginosa PAO1 by CLSI broth microdilution method
How it was run: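 MIC by standard CLSI broth microdilution, tested with carbenicillin, ceftazidime, and ceftazidime plus clavulanate at 4 μg/ml. P. aeruginosa PAO1 was the recipient strain, with transformants produced by electroporation and selected on LB agar with 20 μg/ml ceftazidime.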

[11] = tested on: Pseudomonas aeruginosa; assay: Antibacterial activity against Pseudomonas aeruginosa PAO1 harboring cloned pUCPOXA-161 by CLSI broth microdilution method; how it was run: as §1
[12] = tested on: Pseudomonas aeruginosa; assay: Antibacterial activity against Pseudomonas aeruginosa PAO1 harboring Pseudomonas aeruginosa plasmid DNA lung biopsy specimen of patient by CLSI broth microdilution method
How it was run: (§2)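 Plasmid DNA from the clinical isolate was electroporated into PAO1, and transformants were selected on LB agar with 20 μg/ml ceftazidime. Transformants were confirmed by double-disk synergy test and PCR. CLSI broth microdilution MICs were determined for carbenicillin, ceftazidime, and ceftazidime plus fixed 4 μg/ml clavulanate.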

[13] = tested on: Pseudomonas aeruginosa; assay: Antibacterial activity against Pseudomonas aeruginosa isolated from lung biopsy specimen of patient by CLSI broth microdilution method; how it was run: as §1
[14] = tested on: Pseudomonas aeruginosa; assay: Antibacterial activity against Pseudomonas aeruginosa PAO1 harboring Pseudomonas aeruginosa plasmid DNA isolated from wound infection of patient by CLSI broth microdilution method; how it was run: as §2

| Molecule | MIC [1] | MIC [2] | MIC [3] | MIC [4] | MIC [5] | MIC [6] | MIC [7] | MIC [8] | MIC [9] | MIC [10] | MIC [11] | MIC [12] | MIC [13] | MIC [14] |
| --- | --- | --- | --- | --- | --- | --- | --- | --- | --- | --- | --- | --- | --- | --- |
| C[C@@H](O)[C@H]1C(=O)N2C(C(=O)O)=C(SCCNC=N)C[C@H]12 [IMIPENEM ANHYDROUS] | 1.5 µg/mL (≈ 5.01 µM) | 1 µg/mL (≈ 3.34 µM) | 16 µg/mL (≈ 53.4 µM) | 1.5 µg/mL (≈ 5.01 µM) | 32 µg/mL (≈ 107 µM) | 1 µg/mL (≈ 3.34 µM) | 1.5 µg/mL (≈ 5.01 µM) |  |  |  |  |  |  |  |
| NC[C@H]1O[C@H](O[C@H]2[C@H](O)[C@@H](O[C@H]3O[C@H](CO)[C@@H](O)[C@H](N)[C@H]3O)[C@H](N)C[C@@H]2N)[C@H](N)C[C@@H]1O [TOBRAMYCIN] |  | 12 µg/mL (≈ 25.7 µM) | 48 µg/mL (≈ 103 µM) | 1 µg/mL (≈ 2.14 µM) | 64 µg/mL (≈ 137 µM) | 12 µg/mL (≈ 25.7 µM) |  |  |  |  |  |  |  |  |
| C[C@@H](O)[C@H]1C(=O)N2C(C(=O)O)=C(S[C@@H]3CN[C@H](C(=O)N(C)C)C3)[C@H](C)[C@H]12 [MEROPENEM] | 0.5 µg/mL (≈ 1.3 µM) | 0.75 µg/mL (≈ 1.96 µM) | 6 µg/mL (≈ 15.6 µM) | 0.38 µg/mL (≈ 0.991 µM) | 8 µg/mL (≈ 20.9 µM) | 0.75 µg/mL (≈ 1.96 µM) | 0.38 µg/mL (≈ 0.991 µM) |  |  |  |  |  |  |  |
| GENTAMICIN |  | 12 µg/mL | 32 µg/mL | 2 µg/mL | 64 µg/mL | 8 µg/mL |  |  |  |  |  |  |  |  |
| NCC[C@H](O)C(=O)N[C@@H]1C[C@H](N)[C@@H](O[C@H]2O[C@H](CN)[C@@H](O)[C@H](O)[C@H]2O)[C@H](O)[C@H]1O[C@H]1O[C@H](CO)[C@@H](O)[C@H](N)[C@H]1O [AMIKACIN] |  | 12 µg/mL (≈ 20.5 µM) | 32 µg/mL (≈ 54.6 µM) | 3 µg/mL (≈ 5.12 µM) | 64 µg/mL (≈ 109 µM) | 12 µg/mL (≈ 20.5 µM) |  |  |  |  |  |  |  |  |
| CC1(C)S[C@@H]2[C@H](NC(=O)C(C(=O)O)c3ccccc3)C(=O)N2[C@H]1C(=O)O (stereo not given in full) [CARBENICILLIN] |  |  |  |  |  |  |  | 128 µg/mL (≈ 338 µM) | > 256 µg/mL | 32 µg/mL (≈ 84.6 µM) | 128 µg/mL (≈ 338 µM) | 128 µg/mL (≈ 338 µM) | 128 µg/mL (≈ 338 µM) | 128 µg/mL (≈ 338 µM) |
| CC(C)(O/N=C(\C(=O)N[C@@H]1C(=O)N2C(C(=O)[O-])=C(C[n+]3ccccc3)CS[C@H]12)c1csc(N)n1)C(=O)O [CEFTAZIDIME] |  |  |  |  |  |  |  | > 256 µg/mL | 8 µg/mL (≈ 14.6 µM) | 2 µg/mL (≈ 3.66 µM) | 64 µg/mL (≈ 117 µM) | 128 µg/mL (≈ 234 µM) | > 256 µg/mL | 128 µg/mL (≈ 234 µM) |
| COLISTIN |  | 2 µg/mL | 2 µg/mL | 2 µg/mL | 2 µg/mL | 2 µg/mL |  |  |  |  |  |  |  |  |
| CCN1CCN(C(=O)N[C@@H](C(=O)N[C@@H]2C(=O)N3[C@@H]2SC(C)(C)[C@@H]3C(=O)O)c2ccccc2)C(=O)C1=O [PIPERACILLIN] | 24 µg/mL (≈ 46.4 µM) | 16 µg/mL (≈ 30.9 µM) | 24 µg/mL (≈ 46.4 µM) | 2 µg/mL (≈ 3.86 µM) | 24 µg/mL (≈ 46.4 µM) | 32 µg/mL (≈ 61.8 µM) | 48 µg/mL (≈ 92.7 µM) |  |  |  |  |  |  |  |
| CO/N=C(\C(=O)N[C@@H]1C(=O)N2C(C(=O)[O-])=C(C[N+]3(C)CCCC3)CS[C@H]12)c1csc(N)n1 |  | 8 µg/mL (≈ 16.6 µM) | 16 µg/mL (≈ 33.3 µM) | 1 µg/mL (≈ 2.08 µM) | 12 µg/mL (≈ 25 µM) | 8 µg/mL (≈ 16.6 µM) |  |  |  |  |  |  |  |  |
